Assay results as given in ChEMBL document CHEMBL1148268, “Macrocyclic piperazinones as potent dual inhibitors of farnesyltransferase and geranylgeranyltransferase-I” (Bioorg Med Chem Lett, 2004).
≈ marks a conversion by molar mass, not a printed value.

Experiments:
[1] = target: T1, Geranylgeranyl transferase type I (Homo sapiens, UniProt P49354+P53609); assay: Minimum inhibitory concentration required to inhibit Rap1a processing in PSN-1 cells.; format: functional, cell-based
[2] = target: T2, Protein farnesyltransferase (Homo sapiens, UniProt P49354+P49356); assay: Inhibition of human Farnesyltransferase -catalyzed incorporation of [3H]FPP into recombinant Ras-CVIM.; format: protein-complex assay
How it was run: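 Human FPTase with [3H]FPP and recombinant Ras-CVIM as the protein substrate. The IC50 is the concentration that halves [3H]farnesyl incorporation into Ras-CVIM.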

PSN1 [3] = assay: Effective dose required for half-maximal inhibition of geranylgeranylated protein (Rap1a) in PSN-1 cells; format: functional, cell-based; details: Homo sapiens
How it was run: (§1)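 PSN-1 cells are treated with compound. Prenylation of HDJ2, Rap1a and Ki-Ras is scored by scanning immunoblots of whole-cell extracts, and EC50 is the dose giving half-maximal inhibition of prenylation. The ratio is Ki-Ras EC50 over HDJ2 EC50. In one arm a selective GGTI is added at 1 μM.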

[4] = target: T2, Protein farnesyltransferase; assay: Displacement of radiolabeled FTI from Farnesyltransferase in cultured Ha-ras transformed RAT1 cells.; format: cell-based
PSN1 [5] = assay: Effective dose required for half-maximal inhibition of prenylation in PSN-1 cells (Ki-Ras); format: functional, cell-based; details: Homo sapiens; how it was run: as §1
Homo sapiens = organism: Homo sapiens; assay: Slope between log (IC50) versus log [GGPP] in GGTase-I; format: functional
How it was run: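 GGPP competition in the human GGPTase-I [3H]GGPP/biotinylated Ki-Ras peptide assay. IC50s are measured at various GGPP concentrations with 5 mM ATP.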

PSN1 [6] = assay: Effective dose required for half-maximal inhibition of farnesylated protein (HDJ2) in PSN-1 cells; format: functional, cell-based; details: Homo sapiens; how it was run: as §1
PSN1 [7] = assay: Ratio of effective concentration required for protein processing of Ki-Ras to that of HDJ2 in PSN-1 cells; format: functional, Homo sapiens; how it was run: as §1
[8] = target: T1, Geranylgeranyl transferase type I; assay: Inhibition of human Geranylgeranyl transferase type I incorporation of [3H]GGPP into biotinylated peptide corresponding to the C-terminus of human Ki-Ras.; format: protein-complex assay
How it was run: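 Human GGPTase-I with [3H]GGPP and a biotinylated peptide matching the human Ki-Ras C-terminus. Enzyme and inhibitor are preincubated for 30 min with 5 mM ATP. The IC50 is the concentration that halves incorporation. A parallel run omits the preincubation.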

Row | SMILES | MIC [1] | IC50 [2] | EC50 (PSN1 [3]) | IC50 [4] | EC50 (PSN1 [5]) | Slope (Homo sapiens) | EC50 (PSN1 [6]) | Ratio (PSN1 [7]) | IC50 [8]
1 | N#Cc1ccc2cc1Oc1ccc(CCC3CCCCC3)c(c1)CN1CCN(CC1=O)Cc1cncn1C2 | 0.03 µM (≈ 0.0153 µg/mL) | 1.6 nM | 140 nM | 5.7 nM | 1060 nM | -0.25 | 12 nM | 89 | 1.7 nM
2 | N#Cc1ccc2cc1Oc1ccc3cccc(c3c1)N1CCN(CC1=O)Cc1cncn1C2 | 10 µM (≈ 4.35 µg/mL) |  | > 10000 nM | 0.29 nM | > 10000 nM | -0.44 | 2 nM | >5000 | 301 nM
3 | CC1(C)OCC(Cc2ccc3cc2CN2CCN(CC2=O)Cc2cncn2Cc2ccc(C#N)c(c2)O3)O1 (stereo not drawn) | < 0.3 µM | 0.5 nM | 690 nM | 0.86 nM | 1520 nM | 0.25 | 10 nM | 150 | 46 nM
4 | Cc1ccc2cc1CN1CCN(CC1=O)Cc1cncn1Cc1ccc(C#N)c(c1)O2 |  |  |  | 0.33 nM |  |  |  |  | 502 nM
5 | N#Cc1ccc(Cn2cncc2CN2CCN(c3cccc(Cl)c3)C(=O)C2)cc1 [L-778123 FREE BASE] |  |  | 6760 nM |  | 6300 nM | 1.42 | 92 nM |  | 
6 | C#Cc1ccc2cc1CN1CCN(CC1=O)Cc1cncn1Cc1ccc(C#N)c(c1)O2 | 3 µM (≈ 1.27 µg/mL) | 0.5 nM |  | 1.4 nM |  |  |  |  | 212 nM
7 | CCc1ccc2cc1CN1CCN(CC1=O)Cc1cncn1Cc1ccc(C#N)c(c1)O2 | 1 µM (≈ 0.428 µg/mL) | 0.66 nM |  | 1.2 nM |  | -0.16 |  |  | 124 nM
8 | N#Cc1ccc2cc1Oc1ccc(CC(O)CO)c(c1)CN1CCN(CC1=O)Cc1cncn1C2 (stereo not drawn) |  | 6.8 nM |  | 40 nM |  |  |  |  | 1050 nM
9 | N#Cc1ccc2cc1Oc1ccc(Br)c(c1)CN1CCN(CC1=O)Cc1cncn1C2 | 10 µM (≈ 4.78 µg/mL) | 0.45 nM |  | 1.1 nM |  |  |  |  | 100 nM
10 | N#Cc1ccc2cc1Oc1cccc(c1)CN1CCN(CC1=O)Cc1cncn1C2 | 30 µM (≈ 12 µg/mL) | 2.2 nM |  | 3.3 nM |  | 0.08 |  |  | 3780 nM
11 | CC(C)(C)CCc1ccc2cc1CN1CCN(CC1=O)Cc1cncn1Cc1ccc(C#N)c(c1)O2 | 0.1 µM (≈ 0.0484 µg/mL) | 19 nM |  | 28 nM |  | 0.48 |  |  | 2.1 nM
12 | N#Cc1ccc2cc1Oc1ccc(Cl)c(c1)CN1CCN(CC1=O)Cc1cncn1C2 |  | < 1 nM |  | 0.3 nM |  |  |  |  | 450 nM
13 | N#Cc1ccc2cc1Oc1ccc(F)c(c1)CN1CCN(CC1=O)Cc1cncn1C2 |  | < 1 nM |  | 1 nM |  |  |  |  | 2750 nM
14 | N#Cc1ccc2cc1Oc1ccc(C#CC3CCCCC3)c(c1)CN1CCN(CC1=O)Cc1cncn1C2 | 0.3 µM (≈ 0.152 µg/mL) | 364 nM |  | 170 nM |  | 0.68 |  |  | 2.4 nM
15 | N#Cc1ccc2cc1Oc1ccc(C(=O)NC3C4CC5CC(C4)CC3C5)c(c1)CN1CCN(CC1=O)Cc1cncn1C2 (stereo not drawn) | 0.1 µM (≈ 0.0577 µg/mL) | 20 nM |  | 30 nM |  | 0.28 |  |  | 43 nM
16 | C=CCc1ccc2cc1CN1CCN(CC1=O)Cc1cncn1Cc1ccc(C#N)c(c1)O2 | 1 µM (≈ 0.44 µg/mL) | 0.1 nM |  | 0.59 nM |  |  |  |  | 107 nM
17 | CC(C)(C)C#Cc1ccc2cc1CN1CCN(CC1=O)Cc1cncn1Cc1ccc(C#N)c(c1)O2 | 1 µM (≈ 0.48 µg/mL) | 38 nM |  | 10 nM |  | 0.32 |  |  | 55 nM
18 | N#Cc1ccc2cc1Oc1ccc(C#Cc3ccccc3)c(c1)CN1CCN(CC1=O)Cc1cncn1C2 |  | 645 nM |  |  |  |  |  |  | 534 nM
19 | COC(=O)c1ccc2cc1CN1CCN(CC1=O)Cc1cncn1Cc1ccc(C#N)c(c1)O2 | 3 µM (≈ 1.37 µg/mL) | 24 nM |  | 20 nM |  |  |  |  | 420 nM
20 | N#Cc1ccc2cc1Oc1ccc(CC3CC3)c(c1)CN1CCN(CC1=O)Cc1cncn1C2 | 10 µM (≈ 4.54 µg/mL) | 0.66 nM |  | 2.2 nM |  |  |  |  | 238 nM
21 | CCCc1ccc2cc1CN1CCN(CC1=O)Cc1cncn1Cc1ccc(C#N)c(c1)O2 | 1 µM (≈ 0.442 µg/mL) | 0.31 nM |  | 0.44 nM |  | -0.12 |  |  | 97 nM
